Legend:
[1] = target: T1, Coagulation factor X (Oryctolagus cuniculus) (UniProt O19045); test: Inhibitory activity against coagulation factor X at a concentration of 1 uM
T1 sequence (whole entry): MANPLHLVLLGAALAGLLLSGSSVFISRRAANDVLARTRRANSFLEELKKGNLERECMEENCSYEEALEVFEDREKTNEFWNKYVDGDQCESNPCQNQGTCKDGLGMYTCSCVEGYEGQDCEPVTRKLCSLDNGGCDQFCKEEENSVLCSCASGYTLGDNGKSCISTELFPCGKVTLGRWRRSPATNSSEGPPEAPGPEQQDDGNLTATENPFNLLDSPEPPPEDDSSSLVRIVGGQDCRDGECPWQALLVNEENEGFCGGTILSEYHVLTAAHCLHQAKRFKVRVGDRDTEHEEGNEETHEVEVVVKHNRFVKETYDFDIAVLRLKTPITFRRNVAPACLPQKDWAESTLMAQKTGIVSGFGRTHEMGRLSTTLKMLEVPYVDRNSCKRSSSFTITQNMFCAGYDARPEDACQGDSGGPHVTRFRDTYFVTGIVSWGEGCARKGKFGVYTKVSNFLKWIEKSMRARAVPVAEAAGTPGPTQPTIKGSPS
In short: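 Triplicate screen. DMSO stocks were diluted to 1 µM final inhibitor in 0.05 M Tris, 0.15 M NaCl, 0.1% PEG-8000, pH 7.5. Incubated 30 min at rt with 1 nM fXa, then 200 µM Spectrozyme chromogenic substrate added. Initial rates read at 405 nm over 5 min in kinetic mode; % inhibition reported.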

[2] = target: T1, Coagulation factor X (Oryctolagus cuniculus); test: Compound was tested for its inhibitory activity against Coagulation factor X at a concentration of 0.3 uM
[3] = target: T1, Coagulation factor X (Oryctolagus cuniculus); test: Compound was tested for its inhibitory activity against Coagulation factor X at a concentration of 0.1 uM
[4] = target: T1, Coagulation factor X (Oryctolagus cuniculus); test: Compound was tested for its inhibitory activity against Coagulation factor X at a concentration of 0.5 uM
[5] = target: T1, Coagulation factor X (Oryctolagus cuniculus); test: Compound was tested for its inhibitory activity against Coagulation factor X at a concentration of 0.7 uM
[6] = target: T1, Coagulation factor X (Oryctolagus cuniculus); test: Compound was tested for its inhibitory activity against Coagulation factor X at a concentration of 0.4 uM
[7] = target: T1, Coagulation factor X (Oryctolagus cuniculus); test: Compound was tested for its inhibitory activity against Coagulation factor X at a concentration of 0.2 uM

O=C1[C@@H](NS(=O)(=O)c2ccc(-c3ccncc3)s2)CCN1Cc1cc2cc[nH]cc-2n1
inhibition [1]: 50%

O=C1[C@@H](NS(=O)(=O)c2ccc(-c3ccc(Cl)s3)s2)CCN1Cc1cc2cc[nH]cc-2n1
inhibition [2]: 53%

O=C1[C@@H](NS(=O)(=O)c2ccc(-c3ccon3)s2)CCN1Cc1cc2cc[nH]cc-2n1
inhibition [1]: 49%

O=C1[C@@H](NS(=O)(=O)c2cc3ccc(Cl)cc3s2)CCN1Cc1cc2cc[nH]cc-2n1
inhibition [3]: 50%

O=C1[C@@H](NS(=O)(=O)c2nc3cc(Cl)ccc3[nH]2)CCN1CCNc1ccncc1
inhibition [1]: 29%

O=C1[C@@H](NS(=O)(=O)c2nc3cc(Cl)ccc3[nH]2)CCN1Cc1cc2cc[nH]cc-2n1
inhibition [1]: 21%

O=C1[C@@H](NS(=O)(=O)c2ccc(-c3ccccn3)s2)CCN1Cc1cc2[nH]cccc-2n1
inhibition [1]: 8%

O=C1[C@@H](NS(=O)(=O)c2ccc(-c3ccon3)s2)CCN1Cc1cc2c[nH]ccc-2n1
inhibition [1]: 17%

O=C1[C@@H](NS(=O)(=O)c2cc3c(Cl)nccc3s2)CCN1Cc1cc2c[nH]ccc-2n1
inhibition [1]: 35%

O=C1[C@@H](NS(=O)(=O)c2cc3ccc(Cl)nc3s2)CCN1Cc1cc2cc[nH]cc-2n1
inhibition [1]: 50%

O=C1[C@@H](NS(=O)(=O)c2cc3ccc(Cl)cc3s2)CCN1Cc1cc2c[nH]ccc-2n1
inhibition [4]: 53%

O=C1[C@@H](NS(=O)(=O)c2ccc(-c3ccc(Cl)s3)s2)CCN1CCNc1ccncc1
inhibition [3]: 77%

O=C1[C@@H](NS(=O)(=O)c2ccc(-c3ccccn3)s2)CCN1Cc1cc2cc[nH]cc-2n1
inhibition [1]: 17%

O=C1[C@@H](NS(=O)(=O)c2cc3ncccc3s2)CCN1Cc1cc2c[nH]ccc-2n1
inhibition [1]: 61%

O=C1[C@@H](NS(=O)(=O)c2ccc(-c3ccon3)s2)CCN1CCNc1ccncc1
inhibition [1]: 22%

O=C1[C@@H](NS(=O)(=O)c2ccc(-c3ccccn3)s2)CCN1Cc1cc2c[nH]ccc-2n1
inhibition [1]: 11%

O=C1[C@@H](NS(=O)(=O)c2cc3cccnc3s2)CCN1Cc1cc2c[nH]ccc-2n1
inhibition [1]: 18%

O=C1[C@@H](NS(=O)(=O)c2cc3ncccc3s2)CCN1CCNc1ccncc1
inhibition [5]: 50%

Cc1c(S(=O)(=O)N[C@H]2CCN(Cc3cc4c[nH]ccc-4n3)C2=O)sc2ccc(Cl)cc12
inhibition [1]: 37%

CC(C)(C)c1ccc(S(=O)(=O)N[C@H]2CCN(Cc3cc4c[nH]ccc-4n3)C2=O)cc1
inhibition [1]: 14%

O=C1[C@@H](NS(=O)(=O)c2cc3cccnc3s2)CCN1Cc1cc2[nH]cccc-2n1
inhibition [1]: 44%

CC(C)(C)c1ccc(S(=O)(=O)N[C@H]2CCN(CCNc3ccncc3)C2=O)cc1
inhibition [1]: 14%

O=C1[C@@H](NS(=O)(=O)c2cc3ccc(Cl)nc3s2)CCN1Cc1cc2c[nH]ccc-2n1
inhibition [1]: 51%

O=C1[C@@H](NS(=O)(=O)c2cc3ccc(Cl)cc3s2)CCN1CCNc1ccncc1
inhibition [3]: 57%

O=C1[C@@H](NS(=O)(=O)c2cc3nc(Cl)ccc3s2)CCN1Cc1cc2[nH]cccc-2n1
inhibition [4]: 48%

O=C1[C@@H](NS(=O)(=O)c2nc3cc(Cl)ccc3[nH]2)CCN1Cc1cc2c[nH]ccc-2n1
inhibition [1]: 31%

O=C1[C@@H](NS(=O)(=O)c2cc3cccnc3s2)CCN1CCNc1ccncc1
inhibition [1]: 23%

O=C1[C@@H](NS(=O)(=O)c2ccc(-c3ccon3)s2)CCN1Cc1cc2[nH]cccc-2n1
inhibition [1]: 31%

O=C1[C@@H](NS(=O)(=O)c2cc3cccnc3s2)CCN1Cc1cc2cc[nH]cc-2n1
inhibition [4]: 43%

O=C1[C@@H](NS(=O)(=O)c2cc3ncccc3s2)CCN1Cc1cc2cc[nH]cc-2n1
inhibition [3]: 52%

O=C1[C@@H](NS(=O)(=O)c2ccc(-c3ccncc3)s2)CCN1Cc1cc2[nH]cccc-2n1
inhibition [1]: 35%

O=C1[C@@H](NS(=O)(=O)c2cc3ccnc(Cl)c3s2)CCN1Cc1cc2[nH]cccc-2n1
inhibition [1]: 45%

O=C1[C@@H](NS(=O)(=O)c2cc3c(Cl)nccc3s2)CCN1CCNc1ccncc1
inhibition [1]: 39%

O=C1[C@@H](NS(=O)(=O)c2ccc(-c3ccncc3)s2)CCN1CCNc1ccncc1
inhibition [1]: 41%

O=C1[C@@H](NS(=O)(=O)c2cc3ccnc(Cl)c3s2)CCN1CCNc1ccncc1
inhibition [1]: 23%

O=C1[C@@H](NS(=O)(=O)c2cc3ccc(Cl)nc3s2)CCN1CCNc1ccncc1
inhibition [3]: 53%

O=C1[C@@H](NS(=O)(=O)c2ccc(-c3ccccn3)s2)CCN1CCNc1ccncc1
inhibition [1]: 18%

O=C1[C@@H](NS(=O)(=O)c2cc3nc(Cl)ccc3s2)CCN1CCNc1ccncc1
inhibition [6]: 50%

O=C1[C@@H](NS(=O)(=O)c2cc3c(Cl)nccc3s2)CCN1Cc1cc2[nH]cccc-2n1
inhibition [4]: 50%

Cc1c(S(=O)(=O)N[C@H]2CCN(Cc3cc4[nH]cccc-4n3)C2=O)sc2ccc(Cl)cc12
inhibition [1]: 40%

O=C1[C@@H](NS(=O)(=O)c2ccc(-c3ccc(Cl)s3)s2)CCN1Cc1cc2[nH]cccc-2n1
inhibition [1]: 42%

CC(C)(C)c1ccc(S(=O)(=O)N[C@H]2CCN(Cc3cc4[nH]cccc-4n3)C2=O)cc1
inhibition [1]: 22%

O=C1[C@@H](NS(=O)(=O)c2nc3cc(Cl)ccc3[nH]2)CCN1Cc1cc2[nH]cccc-2n1
inhibition [1]: 14%

O=C1[C@@H](NS(=O)(=O)c2ccc(-c3ccncc3)s2)CCN1Cc1cc2c[nH]ccc-2n1
inhibition [1]: 21%

Cc1c(S(=O)(=O)N[C@H]2CCN(CCNc3ccncc3)C2=O)sc2cc(Cl)ccc12
inhibition [4]: 47%

O=C1[C@@H](NS(=O)(=O)c2cc3ccnc(Cl)c3s2)CCN1Cc1cc2c[nH]ccc-2n1
inhibition [1]: 25%

O=C1[C@@H](NS(=O)(=O)c2cc3nc(Cl)ccc3s2)CCN1Cc1cc2c[nH]ccc-2n1
inhibition [1]: 58%

O=C1[C@@H](NS(=O)(=O)c2cc3ncccc3s2)CCN1Cc1cc2[nH]cccc-2n1
inhibition [2]: 58%

CC(C)(C)c1ccc(S(=O)(=O)N[C@H]2CCN(Cc3cc4cc[nH]cc-4n3)C2=O)cc1
inhibition [1]: 57%

O=C1[C@@H](NS(=O)(=O)c2cc3ccc(Cl)nc3s2)CCN1Cc1cc2[nH]cccc-2n1
inhibition [1]: 23%

O=C1[C@@H](NS(=O)(=O)c2cc3ccc(Cl)cc3s2)CCN1Cc1cc2[nH]cccc-2n1
inhibition [4]: 64%

O=C1[C@@H](NS(=O)(=O)c2cc3ccnc(Cl)c3s2)CCN1Cc1cc2cc[nH]cc-2n1
inhibition [4]: 48%

O=C1[C@@H](NS(=O)(=O)c2ccc(-c3ccc(Cl)s3)s2)CCN1Cc1cc2c[nH]ccc-2n1
inhibition [3]: 62%

O=C1[C@@H](NS(=O)(=O)c2cc3c(Cl)nccc3s2)CCN1Cc1cc2cc[nH]cc-2n1
inhibition [7]: 52%

Source: ChEMBL document CHEMBL1132870, “Solid-phase parallel synthesis of azarene pyrrolidinones as factor Xa inhibitors” (Bioorg Med Chem Lett, 2000)
